Compound activity from PubChem BioAssay.
HePTP inhibitor = inhibitors of human HePTP phosphatase | 110,000 tested, 0.64% active | P35236 | inhibition, % at 20 µM | AID 521 | recombinant HePTP phosphatase activity, OD absorbance; in the data active = inhibition above about 50%
Target sequence (P35236 whole entry, looked up): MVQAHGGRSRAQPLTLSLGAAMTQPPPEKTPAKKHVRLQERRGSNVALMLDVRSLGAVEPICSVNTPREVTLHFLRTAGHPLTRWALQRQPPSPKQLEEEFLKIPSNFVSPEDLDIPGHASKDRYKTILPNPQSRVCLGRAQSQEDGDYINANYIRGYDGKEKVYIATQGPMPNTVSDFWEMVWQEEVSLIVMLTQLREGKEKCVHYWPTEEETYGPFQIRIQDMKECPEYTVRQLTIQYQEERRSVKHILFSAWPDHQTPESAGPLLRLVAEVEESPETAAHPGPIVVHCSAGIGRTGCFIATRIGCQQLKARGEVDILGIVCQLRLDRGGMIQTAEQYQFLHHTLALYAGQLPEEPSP
PostGolgi yeast = growth inhibition of a yeast mutant, post-Golgi transport screen. post-Golgi transport phenotypic cell assay. inhibition, % at 10 µM. 98,000 tested, 0.9% active. AID 739;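 also: yeast cells grown in 1536-well plates; yeast grown about 18 h at 30C before absorbance read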
Ecoli WT expand = blocks growth of wild type E. coli BW25113; 98,000 tested, 0.15% active; growth inhibition, % at 100 µM; OD600 absorbance;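 active = growth inhibition above about 50% at one test dose, limit read from the data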;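 also: growth measured after 20 h incubation at 37 °C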
Ecoli tolC = growth inhibitors of E. coli BW25113 tolC mutant. 65,000 tested, 2.2% active. growth inhibition, % at 10 µM (by protocol). OD615;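 active = growth inhibition at or above a cutoff equal to the mean over every tested compound plus 3 SD, cut at about 60% in these data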;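 also: growth measured after 20 h incubation at 37 °C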
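Doses: one dose of 10 µM final / Material: E. coli BW25113 ΔtolC::kan, tolC deletion mutant strain / Buffer or medium: LB with kanamycin 50 µg/mL / Evaluation: percent growth inhibition / Detection: optical density read at 615 nm / Incubation: 37 °C, 20 h exposure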
PLAP act = activates human placental alkaline phosphatase; purified PLAP enzyme, luminescent substrate read-out; stronger effect = higher value; activation fold at 20 µM; 96,000 tested, 1.2% active; in the data active = activation fold above about 2
PostGolgi ctrl = yeast control strain growth, post-Golgi counter-screen. efflux-deficient yeast background strain, growth absorbance A615, 16 h. inhibition, % at 10 µM. 98,000 tested, 5% active. AID 738
Numbers stand for hits; . = inactive; / = not tested or not shown. Only some compounds are listed: those with a hit (about 5.4% of all), similar ones and a draw of the others. Rule as the data show it, unless noted: active = inhibition above about 30%; inactive = the rest.

SMILES	HePTP inhibitor	PostGolgi yeast	Ecoli WT expand	Ecoli tolC	PLAP act	PostGolgi ctrl
Cc1cccc2cc(C(c3nnnn3CC3CCCO3)N3CCc4ccccc4C3)c(=O)[nH]c12 (stereo not given)	.	.	.	69	.	.
COc1ccc(C(=O)Nc2ccncc2)cc1	.	/	/	/	/	/
COc1ccc(N(C(=O)Nc2ccccc2[N+](=O)[O-])C(C)C2CC2)cc1 (stereo not given)	.	/	/	/	/	/
O=S(=O)(c1ccc(S(=O)(=O)N2CCN(Cc3ccccc3)CC2)cc1)N1CCOCC1	.	.	.	.	.	.
N/C(=N/N=C\c1cc(Br)ccc1O)c1ccccn1	.	/	/	/	/	/
O=C(CSc1nnc(-c2csc3c2CCCC3)o1)Nc1ccccc1	.	.	.	.	2	.
O=C(N/N=C/c1ccc2c(c1)OCO2)c1sc2cc(Cl)ccc2c1Cl	58	/	/	/	/	/
Cn1c(=O)cc(NCc2ccccc2)[nH]c1=O	.	40	.	.	.	.
Cc1ccc2cc(C(c3nnnn3CC3CCCO3)N3CCc4ccccc4C3)c(=O)[nH]c2c1 (stereo not given)	.	.	.	.	.	42
CC(C)COc1ccc(Cc2cnc(N)nc2N)cc1	/	.	66.0	/	.	.
N#Cc1c(NC(=O)c2cc3nc(-c4ccccc4)cc(C(F)(F)F)n3n2)sc2c1CCCC2	.	/	/	/	/	/
CCN(CC(=O)Nc1ccccc1C(=O)OC)S(=O)(=O)c1ccc(OC)cc1	.	.	.	.	.	39.6
CCN(CC)S(=O)(=O)c1cc(C(N)=O)ccc1Br	.	/	/	/	/	/
CCCCCn1c(Sc2ncccn2)nc2c1c(=O)[nH]c(=O)n2C	/	.	.	.	/	.
COc1ccc(C(=O)/C(=C/c2cccs2)c2nc3ccccc3o2)cc1	/	.	.	/	.	38
CCCCCCc1ccc(-c2ncc(N)cn2)cc1	.	.	.	100.0	.	32.0
COc1cccc(CN2CCN(Cc3cccn3C)CC2)c1	.	/	/	/	/	/
COc1ccc2c(Cl)c(C(=O)N/N=C/c3ccc4c(c3)OCO4)sc2c1	/	.	.	/	.	.
O=C(NCCSCc1ccc(Cl)cc1Cl)c1ccc(CN2CCOCC2)cc1	/	75.6	.	/	.	31.1
Cc1cccc2cc(-c3nc4c(C)cccn4c3NCc3ccco3)c(=O)[nH]c12	/	44	.	/	.	56
COC(=O)c1ccc(OC)cc1OCCN1CCOCC1	.	/	/	/	/	/
CCc1cc(C(=O)COc2ccccc2F)c(O)cc1O	.	.	.	100.0	.	.
COc1cccc(C(c2c(C)[nH]n(-c3ccccc3)c2=O)c2c(C)[nH]n(-c3ccccc3)c2=O)c1O	.	/	/	/	/	/
O=C(NCC1CCCO1)c1coc2nc3ccccc3nc12 (stereo not given)	.	.	.	.	.	.
CC(C)c1ccccc1NC(=O)C(C)N1C(=O)c2ccccc2C1=O (stereo not given)	.	/	/	/	/	/
SMILES	HePTP inhibitor	PostGolgi yeast	Ecoli WT expand	Ecoli tolC	PLAP act	PostGolgi ctrl
COc1ccc(-n2c(COc3ccccc3)nnc2SCc2ccc(C#N)cc2)cc1	.	.	.	63	.	.
COc1ccc(OC)c(-c2cc(C(=O)N3CCN(c4ccccc4)CC3)no2)c1	.	.	.	.	.	33
CCc1ccc(S(=O)(=O)Nc2ccc(NC(C)=O)cc2)cc1	102.7	/	/	/	/	/
Cc1ccc2nc(-c3ccc(OCC(=O)N/N=C/c4ccc([N+](=O)[O-])o4)cc3)cc(-c3ccccc3)c2c1	.	/	/	/	/	/
COc1ccc(CNS(=O)(=O)c2ccc(Br)cc2)cc1	.	/	/	/	/	/
COc1ccccc1NC(=O)C1=C(C)NC(=O)NC1c1ccccc1Br (stereo not given)	.	/	/	/	/	/
COc1ccc(CCNc2oc(COc3ccccc3F)nc2C#N)cc1	.	.	.	88	.	.
CCOC(=O)c1ccc(CSc2n[nH]c(C)n2)o1	.	.	.	.	2	.
N#CC(c1ccc(Cl)cc1)c1ccc2c(C(F)(F)F)cc(C(F)(F)F)nc2n1 (stereo not given)	/	82	.	/	.	91
Cc1cccc(N2CCN(CC(=O)Nc3ccccc3[N+](=O)[O-])CC2)c1C	/	.	.	/	.	31.6
COc1ccc(-n2c(N)c(C(=O)NCC3CCCO3)c3nc4ccccc4nc32)c(OC)c1 (stereo not given)	.	.	.	.	2	.
COc1ccccc1-c1c(C)nn2c(N3CCN(Cc4ccccc4)CC3)cc(C)nc12	/	.	.	/	.	30
Cc1ccc(-c2cc(C(=O)Nc3ccncc3)c3ccccc3n2)cc1C	.	/	/	/	/	/
Cc1nc(SCC(=O)c2c[nH]c3ccccc23)n[nH]1	.	.	.	.	.	32
C=CCSc1n[nH]c(-c2ccc(OCCCC)cc2)n1	.	.	.	86	.	.
COCCCNc1oc(COc2ccc(Cl)cc2Cl)nc1C#N	.	.	.	.	.	.
COc1cc(/C=C/C(=O)c2c(-c3ccccc3)c3cc(Cl)ccc3[nH]c2=O)cc(Br)c1OC	.	/	/	/	/	/
C(=N\n1cnnc1)/c1ccc(OCCOc2ccc(C3CCCCC3)cc2)cc1	.	/	/	/	/	/
CC(=O)Nc1ccc(S(=O)(=O)NCC(C)NS(=O)(=O)c2ccc(NC(C)=O)cc2)cc1 (stereo not given)	.	.	.	.	.	37.3
